Measurements as given in ChEMBL document CHEMBL1139837, “Synthesis and transfection efficiencies of new lipophilic polyamines” (J Med Chem, 2007).
Calls of active or inactive are those of the source.

Key:
CHO-K1 [1] = test: Increase in uptake of DNA in CHOK1 cells after 4 hrs at 5 ug/mL; type: functional, cell-based; conditions: Cricetulus griseus
Procedure, shortened: (§1)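 Confluent CHO-K1 cells, rinsed, were incubated 4 h at 37 °C in serum-free F12K with 1 µg/mL Alexa Fluor-488-labeled DNA complexed with cationic lipid at 0.5, 2.5 or 5 µg/mL. Cells were washed with PBS, trypsinized, washed with ice-cold PBS/1% BSA to remove surface signal, then assayed by flow cytometry for internalized fluorescence. Gated percent positive cells were set against DNA-only cells; mean ± SD.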

CHO-K1 [2] = test: Increase in uptake of DNA in CHOK1 cells after 4 hrs; type: functional, cell-based; conditions: Cricetulus griseus; procedure, shortened: as §1
CHO-K1 [3] = test: Transfection efficiency in eGFP encoding DNA transfected CHOK1 cells after 24 hrs at 5 ug/mL; type: functional, Cricetulus griseus
Procedure, shortened: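 Subconfluent (~50%) CHO-K1 cells were exposed 4 h at 37 °C in F12K to 1 µg/mL eGFP plasmid complexed with lipid (0.5, 2.5 or 5 µg/mL). Medium was then replaced with growth medium for 24 h. Trypsinized cells were scored by FACS. The gate was set above the no-plasmid/no-lipid threshold (5.5), giving % GFP-positive cells; mean ± SD.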

CHO [4] = test: Survival of CHO cells after 48 hrs upto 6.4 uM; type: functional, Cricetulus griseus
Procedure, shortened: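 CHO cells grown at 37 °C, 5% CO2, in RPMI with 10% fetal calf serum, 2 mM glutamine, penicillin/streptomycin and 2 mM aminoguanidine. Viability was checked by trypan blue before each run. Cells were plated at 2e3 cells/mL in 96-well plates and dosed after overnight incubation. DMSO was kept below 40 µM. Growth after 48 h was read as MTT formazan absorbance at 540 nm.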

CHO [5] = test: Cytotoxicity against CHO cells after 24 hrs at 0.5 uM; type: cell-based, Cricetulus griseus; conditions: chinese hamster
[6] = Inhibition of [14C]spermine uptake into polyamine transporter in CHOK1 cells; type: cell-based; conditions: Cricetulus griseus, CHO-K1
Procedure, shortened: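 Subconfluent CHO-K1 cells were rinsed three times in F12K and dosed with varying compound concentrations. They were incubated 20 min with 1 µM [14C]spermine (31 Ci/mol) in serum-free medium, rinsed (including 1 mM spermine washes), and lysed in 0.5 M NaOH for 1 h at 37 °C. Lysates were neutralized and scintillation-counted to give an IC50.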

CCCCCCCC/C=C/CCCCCCCCOc1ccc(CNCCCCNCCCCN)cc1OCCCCCCCC/C=C/CCCCCCCC
Activity (CHO-K1 [1]): Active | Activity (CHO-K1 [2]): Dose-dependent effect | Activity (CHO-K1 [3]): 49% | Survival (CHO [4]): >=90%

CCCCCCCC/C=C/CCCCCCCCOc1ccc(C(=O)NCCCCNCCCCNCCCCN)cc1OCCCCCCCC/C=C/CCCCCCCC
Activity (CHO-K1 [2]): Dose-dependent effect | Activity (CHO [5]): 95%

CCCCCCCC/C=C/CCCCCCCCOc1ccc(CNCCCCCCCCN)cc1OCCCCCCCC/C=C/CCCCCCCC
Activity (CHO-K1 [2]): Dose-dependent effect | Activity (CHO-K1 [3]): 23% | Survival (CHO [4]): >=90%

CCCCCCCC/C=C/CCCCCCCCOc1ccc(C(=O)NCCCCNCCCCN)cc1OCCCCCCCC/C=C/CCCCCCCC
Activity (CHO-K1 [2]): Dose-dependent effect | Activity (CHO-K1 [3]): 40% | Survival (CHO [4]): >=90%

CCCCCCCC/C=C/CCCCCCCCOc1ccc(CNCCCCNCCCCNCCCCN)cc1OCCCCCCCC/C=C/CCCCCCCC
Activity (CHO-K1 [1]): Active | Activity (CHO-K1 [2]): Dose-dependent effect | Activity (CHO-K1 [3]): 67% | IC50 [6]: 10 µM | Survival (CHO [4]): >=90%

CCCCCCCC/C=C/CCCCCCCCOc1ccc(CNCCOCCOCCN)cc1OCCCCCCCC/C=C/CCCCCCCC
Activity (CHO-K1 [2]): Dose-dependent effect | Activity (CHO-K1 [3]): 25% | Survival (CHO [4]): >=90%

CCCCCCCC/C=C/CCCCCCCCOc1ccc(CNCCCCN)cc1OCCCCCCCC/C=C/CCCCCCCC
Activity (CHO-K1 [1]): Active | Activity (CHO-K1 [2]): Dose-dependent effect | Activity (CHO-K1 [3]): 38% | Survival (CHO [4]): >=90%
